Only some compounds are listed: those with a hit (about 1.4% of all), similar ones and a draw of the others.
MsrA inhibitor: bovine MsrA enzyme inhibitors, primary screen, biochemical, absorbance, HTS. purified bovine MsrA, absorbance read-out. inhibition, % at 15.5 µM. 0.75% of 360,000 active. AID 651718, 2012; in the data active means inhibition above about 4.5%
ASAP1 inh: inhibitors of human ASAP1 ArfGAP activity, primary screen, biochemical, fluorescence polarization; Arf-GAP with SH3 domain, ANK repeat and PH domain-containing protein 1 (Homo sapiens), …; 0.19% of 360,000 active; inhibition, % at 16.5 µM; ASAP1-stimulated ARF1 GTP hydrolysis, GDP FP detection; AID 624377, 2012; in the data active means inhibition above about 25%
Target sequence (Q9ULH1 325-724 limits assumed): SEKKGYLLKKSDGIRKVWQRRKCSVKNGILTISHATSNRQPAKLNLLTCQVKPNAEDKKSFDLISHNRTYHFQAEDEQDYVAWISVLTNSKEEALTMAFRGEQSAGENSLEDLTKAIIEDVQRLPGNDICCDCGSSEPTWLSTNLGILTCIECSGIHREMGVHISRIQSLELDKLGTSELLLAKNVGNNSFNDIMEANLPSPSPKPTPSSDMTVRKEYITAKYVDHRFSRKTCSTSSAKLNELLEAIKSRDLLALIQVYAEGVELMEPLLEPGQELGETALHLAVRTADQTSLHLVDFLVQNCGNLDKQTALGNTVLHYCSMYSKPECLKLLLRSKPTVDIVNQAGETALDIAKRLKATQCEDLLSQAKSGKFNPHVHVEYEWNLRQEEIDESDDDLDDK
ARFGAP1 inh: inhibitors of rat ARFGAP1 GAP activity, primary screen, biochemical, fluorescence polarization, GDP tracer; ADP-ribosylation factor GTPase-activating protein 1 (Rattus norvegicus), Q62848; 0.26% of 360,000 active; inhibition, % at 16.5 µM; Arfgap1-stimulated ARF1 GTP hydrolysis, GDP FP detection; AID 651572, 2012;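 active means inhibition above a per-plate limit, mean inhibition of low control wells plus 3 SD, cut at about 25% in these data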
Target sequence (Q62848 1-136 limits assumed): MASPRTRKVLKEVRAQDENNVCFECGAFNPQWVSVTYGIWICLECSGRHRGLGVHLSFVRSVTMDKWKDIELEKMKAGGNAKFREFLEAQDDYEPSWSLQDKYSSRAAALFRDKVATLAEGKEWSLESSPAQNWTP
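Assay system: Rat Arfgap1 GAP domain (His6, aa 1-136), purified enzyme | Buffer or medium: HEPES 25 mM pH 7.5, NaCl 150 mM, MgCl2, DTT | Schedule: GTP hydrolysis reaction 2 h at 25 °C | Signal: FP of antibody-bound GDP Alexa 633 tracer, ex 620/em 688 nm | Measure: Percent inhibition of Arfgap1-stimulated GTP hydrolysis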
bovine MsrA act: bovine MsrA enzyme activators, primary screen, biochemical, absorbance, HTS. 0.3% of 360,000 active. purified bovine MsrA, absorbance read-out. activation, % at 10.6 µM. AID 602163, 2012. Methionine sulfoxide reductase A (Bos taurus); in the data active means activation above about 7.5%
ASAP1 inh confirm: ASAP1 GAP activity inhibitors, confirmation, biochemical, fluorescence polarization, human, triplicate; shares compounds with ASAP1 inh; AID 624431, 2012; 37% of 620 active; inhibition, % at 16.5 µM; ASAP1-stimulated Arf1 GTPase, GDP fluorescence polarization;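 active means mean inhibition over triplicates exceeds the hit threshold derived for the earlier primary screening run, cut at about 25% in these data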
Large screens that a line does not name were inactive (follow-up assays come after a bar, where shown).

COc1ccc2cc(C(=O)Nc3ccc(F)cc3)sc(=O)c2c1OC	ASAP1 inh 26 | ASAP1 inh confirm inactive
N#Cc1c(-c2ccc(Cl)cc2)ccn2nc(C3CCCCC3)nc12	ASAP1 inh 26.9 | ASAP1 inh confirm inactive
Cc1ccc(Cl)cc1Nc1nc(-c2sc(NC(=O)C(C)(C)C)nc2C)cs1	ASAP1 inh 25.1 | ASAP1 inh confirm inactive
Nc1ccc(O)c2c(=O)cc(-c3ccccc3Cl)oc12	ASAP1 inh 28 | ASAP1 inh confirm inactive
Cc1ccc(NC(=O)C(OC(=O)c2ccc(O)cc2)c2ccccc2)cc1Cl (configuration not stated)	ASAP1 inh 28 | ASAP1 inh confirm inactive
Nc1c(C(=O)NCc2ccc3c(c2)OCO3)c2nc3ccccc3nc2n1CCCN1CCOCC1	ASAP1 inh 34 | ASAP1 inh confirm inactive
CCOC(=O)N1CCN(C(=O)CSCc2ccccc2Cl)CC1	none
CC(C)Oc1ccc(C(=O)N/N=C/c2ccc(-c3ccc(S(=O)(=O)Nc4ncccn4)cc3)o2)cc1	none
CCCCOC(=O)/C(=C/C=C/c1ccccc1)NC(=O)c1ccccc1	none
O=C(NNS(=O)(=O)c1ccc(Cl)cc1)c1cc(-c2ccccc2)nc2ccccc12	ASAP1 inh 28 | ASAP1 inh confirm inactive
Cc1cccc(/N=C/c2sc3ccccc3c2O)n1	ASAP1 inh 28.1 | ASAP1 inh confirm inactive
COc1ccc(Cl)c(-c2cc(C(=O)Nc3ccc(C)c(NS(C)(=O)=O)c3)[nH]n2)c1	ASAP1 inh 25.6 | ASAP1 inh confirm inactive
C=CCNC(=O)O/N=C/c1csc([N+](=O)[O-])c1	none
COc1ccccc1Nc1nc(-c2sc(NC(=O)C(C)(C)C)nc2C)cs1	none
COc1ccc2cc(C(=O)Nc3ccc(Cl)cc3)sc(=O)c2c1OC	ASAP1 inh 56 | ASAP1 inh confirm 56
CC(C)CN1C(=O)c2ccccc2C1(O)Cc1ccccc1 (configuration not stated)	none
COc1ccccc1/C=N/NC(=S)Nc1cccnc1	none
Cc1nc(NCCc2ccc(S(N)(=O)=O)cc2)c2c(C)c(C)sc2n1	ASAP1 inh 24.7 | ASAP1 inh confirm inactive
O=C1C=C(Nc2cccnc2)c2ccccc2C1=O	ASAP1 inh 26 | ASAP1 inh confirm inactive
CC(=O)c1ccc(S(=O)(=O)NCC(=O)N2CCN(C/C=C/c3ccccc3)CC2)cc1	ASAP1 inh 28 | ASAP1 inh confirm inactive
Cc1ccccc1N(CC(=O)NCC1CCCO1)C(=O)CCC(=O)Nc1nccs1 (configuration not stated)	none
Cc1ccc2c(CC(=O)N3CCN(c4ccccc4)CC3)coc2c1	ASAP1 inh 25 | ASAP1 inh confirm inactive
O=C(NCc1ccccc1C(F)(F)F)c1cccc2c1C(=O)c1ccc(N3CCCCC3)cc1S2(=O)=O	none
COc1ccc2oc(=O)c(-c3csc(Nc4cccc(O)c4)n3)cc2c1	ASAP1 inh 32 | ASAP1 inh confirm 48
NC(Cc1ccc(C(F)(F)F)cc1)c1csc(Nc2ccc(C(=O)NCc3ccco3)cn2)n1 (configuration not stated)	ASAP1 inh 28 | ASAP1 inh confirm inactive
COc1cccc(C(C)(O)c2nc(-c3cccc(C(F)(F)F)c3)cs2)c1 (configuration not stated)	none
Cc1ccc(C)c(NC(=O)CN2C(=O)C3CC=CCC3C2=O)c1 (configuration not stated)	none
O=C(Oc1ccc(Cl)c2cccnc12)C12CC3CC(CC(C3)C1)C2	none
N/C(=N\OC(=O)c1cccc2ccccc12)c1cccc([N+](=O)[O-])c1	ASAP1 inh 28 | ASAP1 inh confirm 57
CCOC(=O)c1sc(N(Cc2ccccc2)C(=O)COC(=O)c2ccc(O)cc2)nc1C	ASAP1 inh 26.5 | ASAP1 inh confirm inactive
COCCN(C(=O)COC(=O)C12CC3CC(CC(C3)C1)C2)c1c(N)n(Cc2ccccc2)c(=O)[nH]c1=O	none
Cc1noc(C)c1NC(=O)N(C)C[C@H]1OCCCC[C@@H](C)Oc2ccc(NS(=O)(=O)c3ccccc3)cc2C(=O)N([C@H](C)CO)C[C@@H]1C	ASAP1 inh 25.8 | ASAP1 inh confirm inactive
C[C@@]12CC[C@@H](C3=C(CCC3)C1)N2c1ccccc1	none (no result: bovine MsrA act)
CC(=O)NCCn1ccc2ccccc21	ASAP1 inh 27 | ASAP1 inh confirm inactive
O=C(N[C@H]1CC[C@H](CCNC(=O)C2CC2)O[C@@H]1CO)c1ccccn1	none (no result: bovine MsrA act)
CC1(C)Cc2c(c(-c3ccco3)nc3sc4c(NCCO)ncnc4c23)CO1	ASAP1 inh 30.3 | ASAP1 inh confirm inactive
Cc1ccc(N/N=C(\C#N)C(=N)N2CCOCC2)cc1	none
COc1cccc(CNS(=O)(=O)c2ccc3c(c2)N(C)CCO3)c1	none
COc1ccc(C(=O)OCC(=O)NCC2CCCO2)cc1S(=O)(=O)N1CCCc2ccccc21 (configuration not stated)	none
O=C(Nc1c(-c2ccc3c(c2)OCO3)[nH][nH]c1=O)c1ccccc1	ASAP1 inh 30 | ASAP1 inh confirm inactive
CC(C)c1ccc(OCC(=O)Nc2ccc(S(=O)(=O)Nc3ccccn3)cc2)cc1	ASAP1 inh 25 | ASAP1 inh confirm inactive
CC(Sc1ncnc2sc(-c3ccccc3)cc12)C(=O)N1CCNC1=O (configuration not stated)	none
CN(Cc1cccc(Cl)c1Cl)C(=O)CCNC(=O)c1ccco1	ASAP1 inh 29 | ASAP1 inh confirm inactive
O=C(CSc1nc(=O)n2ccccc2n1)N1CCN(c2ccccc2)CC1	none
COC(=O)c1cc(NC(=O)c2ccc(Cn3cc(Cl)cn3)o2)cc(C(=O)OC)c1	ASAP1 inh 40 | ASAP1 inh confirm 28
CCCCc1nc(SCC(=O)N2CCCCC2)c2c(=O)n(C)c(=O)n(C)c2n1	none
CCN(CCn1cccn1)C(=O)C1CCC(=O)N(CCc2cccc(F)c2)C1 (configuration not stated)	none
CCN1CCN(CCCNC(=O)c2cc3c(=O)[nH]c4ccccc4c3s2)CC1	none
CSCCNC(=O)C1(C)CCN1C(=O)CCc1ccccc1 (configuration not stated)	ASAP1 inh 29 | ASAP1 inh confirm inactive
CCCCN(Cc1ccco1)C(=O)Cn1ncc2c(=O)oc3ccc(C)cc3c21	ASAP1 inh 30 | ASAP1 inh confirm 33
CC1(Cc2ccc(Cl)cc2)C(=O)Nc2ccc(S(=O)(=O)NC3CCCCC3)cc21 (configuration not stated)	none
CC(=O)c1ccc(NC(=O)CCS(=O)(=O)c2ccc3c(c2)n(C)c(=O)c(=O)n3C)cc1	none (no result: MsrA inhibitor, ASAP1 inh, ARFGAP1 inh)
CCOC(=O)/C(C#N)=C/Nc1cc(OC)ccc1OC	none
OC(c1cc(F)cc(Cl)c1)c1ncc(-c2ccccc2C(F)(F)F)[nH]1 (configuration not stated)	none
CC1OC(Nc2ccc(N=Nc3ccccc3)cc2)C(O)C(O)C1O (configuration not stated)	none
COc1ccccc1Cc1c(-c2ccco2)nc2ccc(Br)cn12	none
O=C(O)CCCN1C(=O)/C(=C\C(Cl)=C\c2ccccc2)SC1=S	ASAP1 inh 33.2 | ASAP1 inh confirm 61.1
Cc1[nH]c2ccccc2c1/C=N\NC(=O)c1ccccc1Cl	none

Assay outcomes (PubChem BioAssay)
